LANA-H2A inh – blockers of LANA interaction with H2A/H2B – biochemical, FP readout, HTS, primary screen | cell-free LANA-H2A/H2B peptide, fluorescence polarization | inhibition, % (concentration not given with the values) | 320,000 tested, 0.6% active | AID 2629, 2010; in the data active means inhibition mostly above about 10%, no sharp cut-off; inactive means mostly below about 6.7%
MEX-5 binding – MEX-5 zinc finger RNA-binding disruptors – biochemical, C. elegans, fluorescence polarization, MLPCN library, primary screen | 300,000 tested, 0.38% active | MEX-5/FITC-TCR2 RNA binding; active compounds read low | activity score (negative = inhibition of binding), % at 10 µM;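 active means inhibition past about -25% in most replicates, and total fluorescence under double the plate's negative control median, limit read from the data; inconclusive means replicates evenly split on the limit, or fluorescence at least double controls; inactive means too little inhibition in most replicates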;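 further: 0% = DMSO and -100% = 5 µM competing unlabeled TCR2 RNA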
Target sequence (Q9XUB2 whole entry, looked up): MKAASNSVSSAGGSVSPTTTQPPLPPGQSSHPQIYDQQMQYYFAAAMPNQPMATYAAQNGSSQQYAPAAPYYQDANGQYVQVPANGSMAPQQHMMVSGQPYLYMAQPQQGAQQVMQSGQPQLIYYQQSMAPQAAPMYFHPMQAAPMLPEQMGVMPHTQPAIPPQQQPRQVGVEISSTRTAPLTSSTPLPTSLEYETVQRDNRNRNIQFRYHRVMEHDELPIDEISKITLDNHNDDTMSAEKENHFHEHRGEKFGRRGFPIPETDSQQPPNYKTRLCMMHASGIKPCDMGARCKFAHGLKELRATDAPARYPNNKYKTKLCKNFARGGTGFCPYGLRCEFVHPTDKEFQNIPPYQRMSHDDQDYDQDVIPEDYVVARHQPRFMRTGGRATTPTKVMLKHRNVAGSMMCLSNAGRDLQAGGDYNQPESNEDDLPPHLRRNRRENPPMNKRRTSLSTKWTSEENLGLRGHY
EBV gp42 block – Epstein-Barr virus gp42 inhibitors, primary screen, biochemical, uHTS, fluorescence polarization | Glycoprotein 42 (Epstein-Barr virus (strain AG876)), Q1HVG2 | Fluorescence polarization binding assay, mP read-out | inhibition, % (tested at 21.74 µM) | 220,000 tested, 0.42% active | AID 1085, 2008; in the data active means inhibition above about 50%
Runt-CBFb FRET – inhibitors of RUNX1 Runt–CBFb binding, primary screen, biochemical, FRET, Cerulean-Runt, Venus-CBFb, uHTS. inhibition, % at 20 µM. Cerulean-Runt/Venus-CBFb FRET ratio 530/480, 1 h. AID 1496, 2009. 220,000 tested, 0.46% active;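 active means inhibition over about 50% at 20 µM in the single-dose screen, limit read from the data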;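 further: 0% = DMSO wells and 100% = excess unlabeled CBFb competitor control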
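Assay system: Cerulean-tagged RUNX1 Runt domain (FRET donor) fusion protein / Amount: 100 nM each of Venus-CBFb and Cerulean-Runt domain / Medium: Tris buffer pH 7.5 with salts and BSA / Also added: Venus-CBFb 100 nM / Schedule: 1 h complex formation plus 1 h compound treatment, room temperature / Signal: FRET fluorescence / Read-out: loss of energy transfer signal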
RanGTP-Imp inh – inhibitors of RanGTP-importin-beta interaction, primary screen, biochemical, FRET, CFP-Ran, YFP-importin-beta, homogeneous | AID 2216, 2009 | inhibition, % (test concentration not listed) | 300,000 tested, 1.1% active | cell-free CFP-Ran/YFP-importin-beta FRET ratio | Ran GTPase (GTP-bound) - importin-beta complex;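 active means more than half of the replicate wells show a fall in the fluorescence ratio signal beyond about 16%, limit read from the data, passing the limit was not always enough; inconclusive means exactly half of the replicate wells pass the set limit; inactive means fewer than half of replicates pass the limit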;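 further: 0% = DMSO wells and 100% = Ran loaded with GDP instead of GTP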
Runt-SMMHC FRET – inhibitors of RUNX1 Runt–CBFb-SMMHC binding, primary screen, biochemical, FRET, Cerulean-Runt, Venus-CBFb-SMMHC, uHTS. Cerulean-Runt/Venus-CBFb-SMMHC FRET ratio 530/480, 1 h. AID 1434, 2008. inhibition, % at 20 µM. 220,000 tested, 0.74% active. Runt-related transcription factor 1 (Homo sapiens) + Core-binding factor subunit beta …;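 active means mean inhibition across duplicate retests at 20 µM reaching about 50%, limit read from the data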;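 further: 0% = DMSO wells and 100% = wells with excess untagged CBFb-SMMHC; inhibitors lower the FRET ratio by blocking Runt binding to CBFb-SMMHC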
Active calls of the source: *; ? = inconclusive; · = no result shown. Shown are actives, neighbours in structure and some others; about 2.4% of the full set was active somewhere.

SMILES	LANA-H2A inh	MEX-5 binding	EBV gp42 block	Runt-CBFb FRET	RanGTP-Imp inh	Runt-SMMHC FRET
Cc1ccc(S(=O)(=O)Nc2cccc(Cl)c2)cc1NC(=O)c1cccnc1	·	-2	0	-1	62*	1
COc1ccc(CCn2c(=N)c(C(=O)NCC3CCCO3)cc3c(=O)n4ccccc4nc32)cc1 (stereo not drawn)	1	0	·	·	0	·
O=C(N/N=C/c1ccc(OCC(=O)N2CCCC2)cc1)C(=O)NC1CC1	26*	-1	·	·	2	·
O=S(=O)(Nc1c(S(=O)(=O)c2ccccc2)c2nc3ccccc3nc2n1C1CCCCC1)c1ccccc1	1	0	33	4	6	11
CCCc1c(C)c(C#N)c2nc3ccccc3n2c1NCCCN1CCOCC1	-8	1	3	20	9	54*
Cc1ccc2nc3c(cc(C(=O)NCC4CCCO4)c(=N)n3C3CCCC3)c(=O)n2c1 (stereo not drawn)	6	?	·	·	194*	·
CCCCn1c(N)c(N(CC(C)C)C(=O)C2CCN(S(=O)(=O)c3ccc(C)c(C)c3)CC2)c(=O)[nH]c1=O	1	1	·	·	5	·
CCCCN(C)CCCNC(=O)CN1C(=O)COc2ccc(S(=O)(=O)N3CCOCC3)cc21	·	-2	·	·	-1	·
C/C(=N\NC(=O)COc1cccc(Br)c1)c1ccc2c(c1)OCCO2	2	·	·	·	·	·
COc1ccc(OC)c(NC(=O)Cn2cccc2)c1	17*	1	-18	1	-7	-3
CC(C)Oc1ccc(C(=O)Nc2ccc(S(=O)(=O)N3CCN(C)CC3)cc2)cc1	-3	0	·	·	5	·
COc1ccc(OC)c(N(CC(=O)N2CCCC2)S(=O)(=O)c2ccc(OC)c(OC)c2)c1	-4	5	-16	-1	-3	-2
CC(=O)Nc1ccc(/C=C2\Sc3ccccc3C2=O)cc1	3	0	0	-4	4	-3
Cc1nc2cc(NC(=O)N3CCN(c4ccccn4)CC3)ccc2o1	-1	1	-1	1	-3	-2
CCOC(=O)c1c(NC(=S)Nc2ccccc2)sc2c1CCN(CC)C2	-14	13	-61	61*	62*	152*
COc1ccc(N(Cc2ccccc2)S(=O)(=O)c2cc(C(=O)O)ccc2Cl)cc1	1	0	·	·	-1	·
CN(C(=S)Nc1ccc(F)cc1)C1(c2ccccc2Cl)CCCCC1=O (stereo not drawn)	·	-2	0	88*	-2	0
CC(=O)N1CCN=C1SCc1cccc(Cl)c1	-4	-2	·	·	-1	·
CCC/C(=N\NC(=O)C1CC1)c1ccccc1	7	-4	·	·	0	·
O=c1cc(N2CCc3ccccc3C2)[nH]c(=O)n1-c1ccc(Cl)cc1	-5	0	-17	4	117*	0
Cc1cccc(N2CCN(C(=O)c3ccc4nccnc4c3)CC2C)c1 (stereo not drawn)	2	·	·	·	·	·
O=C(CSc1n[nH]c(-c2ccncc2)n1)Nc1ccccc1	-7	-3	·	·	4	·
O=C(O)CC1Sc2ccccc2NC1=O (stereo not drawn)	0	2	-16	0	-1	-5
Cc1ccc(C)c(N2CCN(S(=O)(=O)c3ccc4c(c3)CCC(=O)N4)CC2)c1	·	0	-3	104*	4	0
NC(=O)c1ccc(NC(=O)COC(=O)CNC(=O)c2sc3ccccc3c2Cl)cc1	-3	·	·	·	·	·
Cn1c(=O)c2[nH]c(-c3ccccc3)c(O)c2n(C)c1=O	·	?	122*	-23	-255	-134
CC(=O)Nc1cccc(NC(=O)CSc2n[nH]c(-c3ccccc3)n2)c1	20*	·	·	·	·	·
